According to paper PMC8603004 (EFSA Journal, 2021):

Tests used:
[1] = Incubation of 14C‐3‐NOP in liver fractions; format: in vitro ADME; conditions: Beagle, dog, liver S9
Method in brief: (§1)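 14C-labelled test compound was incubated with or without NAD+ in liver S9, cytosol and microsomes from Sprague–Dawley rat, Wistar Han rat, Beagle dog and human. Aliquots were taken at several time points and the proteins precipitated. Supernatants were analysed by liquid scintillation counting and radio-HPLC, and half-life was derived from the time course.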

[2] = system: Wistar rats; assay: 2‐year carcinogenicity study; format: in vivo
[3] = system: ruminal microorganisms; assay: In vitro ruminal fermentation; conditions: 3‐NOP added to the feed at different concentrations, three studies
Method in brief: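 Rumen fermentation was simulated in a chemostat (RUSITEC) as continuous culture of ruminal microorganisms. Each of three studies included a control without additive and one or more groups with test compound added to the feed at differing concentrations.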

[4] = First in vivo toxicokinetic study; parameters: species or system male Wistar rats
Method in brief: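 Male Wistar rats received a single oral dose of 500 mg/kg bw 14C-labelled test compound under OECD TG 417 and were killed 48 h post-dose. Total radioactivity was measured in plasma, excreta and selected organs and tissues. Tissue levels were expressed as μg test-compound-eq/g and recovery as % of applied dose.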

[5] = system: dairy cows, beef cattle and sheep; conditions: 100 mg 3‐NOP/kg DMI; cited from earlier work
[6] = Second in vivo toxicokinetic study, metabolic profile in gut and plasma; parameters: species or system male Wistar rats
Method in brief: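 Single oral dose of 500 mg/kg bw 14C-labelled test compound to male Wistar rats. One animal per time point was killed at 1, 2 and 3 h post-dose and blood was collected. Stomach, small intestine, caecum and colon contents were removed for total radioactivity. Metabolites were characterised by NMR and/or LC/MS.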

[7] = Incubation of 14C‐3‐NOP in liver fractions; format: in vitro ADME; conditions: Sprague-Dawley, rat, liver cytosol
Method in brief: as §1

[8] = system: New Zealand White rabbits; assay: Prenatal developmental toxicity study; conditions: rabbit, in vivo
[9] = system: bone marrow cells of Wistar WI (Han) rats; assay: In vivo micronucleus test, oral gavage
[10] = Second goat experiment, pre‐dosed 5 days; format: in vivo, lactating goat
[11] = ADME in four lactating cows; format: in vivo
[12] = Mass balance with volatile trapping and tissue distribution study; format: in vivo, male Wistar rats
Method in brief: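 Mass balance under OECD TG 417 in male Wistar rats given a single oral dose of 500 mg/kg bw 14C-labelled test compound. Rats were housed individually in air-tight glass metabolism cages. Volatiles were adsorbed in trapping solutions over 0–8 h and 8–24 h, and urine and faeces were collected over 0–24 h. Tissues, carcass and GI contents were taken at 24 h and results expressed as % of dose.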

[13] = Skin corrosion study
[14] = system: CByB6F1 Hybrid mice; assay: 28‐day oral gavage study with toxicokinetic evaluation of NOPA; format: in vivo
[15] = 3.28 mg/kg bw per day, two days labelled
[16] = males, 700 mg/kg bw per day (control 0/10)

O=[N+]([O-])OCCCO [3‐NOP, propan‐1,3‐diol‐mononitrate]
half-life [1]: 66 min | NOAEL ([2]; benign gastrointestinal mesenchymal tumours in small intestines): 100 mg 3‐NOP/kg bw per day | Benign mesenchymal cell tumours (PWG) ([2]; females, 300 mg/kg bw per day): three | Methane output in vitro [3]: reduces methane output significantly | Mean overall recovery of the radioactivity applied ([4]; 48 h): 28% | Radioactivity recovered from tissues, organs and carcass ([4]; 48 h): 5.5 % of the dose | Radioactivity remaining in gastrointestinal content ([4]; 48 h): 0.2 % of the dose | Radioactivity concentration in adrenal glands ([4]; 48 h after 500 mg/kg bw): 113.9 μg 3‐NOP‐eq/g | Radioactivity concentration in brain ([4]; 48 h after 500 mg/kg bw): 31.2 μg NOP‐eq/g | Radioactivity concentration in fat ([4]; 48 h after 500 mg/kg bw): 23.5 μg NOP‐eq/g | Radioactivity concentration in kidney ([4]; 48 h after 500 mg/kg bw): 71.6 μg 3‐NOP‐eq/g | Radioactivity concentration in liver ([4]; 48 h after 500 mg/kg bw): 139.6 μg 3‐NOP‐eq/g | Radioactivity concentration in muscle ([4]; 48 h after 500 mg/kg bw): 27.1 μg NOP‐eq/g | Radioactivity recovered in total excreta ([4]; at 48 h): 20 % of the dose | Radioactivity recovered in urine ([4]; first 24 h): 17.6 % of the dose | Radioactivity recovered in urine ([4]; interval 24‐48 h): 0.3 % of the dose | Cmax radioactivity in plasma ([4]; single oral 500 mg/kg bw): about 600 μg 3‐NOP‐eq/g | Radioactivity in plasma after 48 h ([4]; single oral 500 mg/kg bw): 27 μg 3‐NOP‐eq/g | Time of Cmax radioactivity in plasma ([4]; single oral 500 mg/kg bw): 1 h | Radioactivity excreted in faeces ([4]; within 48 h): 2.3 % of the dose | Decrease of CH4 [5]: about 20% | Intact compound, share of radioactivity in small intestine content ([6]; 1 and 3 h after 500 mg/kg bw): < 4% | Intact compound, share of radioactivity in stomach content ([6]; 1 and 3 h after 500 mg/kg bw): more than 80% | Radioactivity in plasma ([6]; 1 h post‐dose): 713 μg 3‐NOP‐eq/g | Radioactivity in plasma ([6]; 2 h post‐dose): 522 μg 3‐NOP‐eq/g | Radioactivity in plasma ([6]; 3 h post‐dose): 156 μg 3‐NOP‐eq/g | Overall radioactivity recovered ([6]; after 1 h): 88 % of the dose | Overall radioactivity recovered ([6]; after 2 h): 78 % of the dose | Overall radioactivity recovered ([6]; after 3 h): 58 % of the dose | Radioactivity in urine ([6]; urine 0 to 2 h of one animal): 13.7 % of the applied dose | half-life [7]: 42 min | NOAEL for maternal and developmental toxicity [8]: at least 450 mg/kg bw per day | In vivo MN test result ([9]; 375, 750 and 1,500 mg/kg bw by gavage): Equivocal results | Dose showing severe symptoms and mortality ([9]; dose‐range finding test, gavage): 2,000 mg/kg bw | Radioactivity excreted via faeces [10, 15]: 0.71 % of radioactivity totally app | Radioactivity excreted via milk [10, 15]: 4.48 % of radioactivity totally app | Radioactivity excreted via urine [10, 15]: 1.97 % of radioactivity totally app | Radioactivity in the intestinal tract content [10, 15]: 14.87 % of radioactivity totally app | Radioactivity remaining in the total edible tissues [10, 15]: 8.99 % of radioactivity totally app | Total radioactivity excreted [10, 15]: 7.18% | Total recovery at sacrifice [10, 15]: 31.04% | Radioactive residues in plasma ([10]; 0.5 h after the first administration): 2.31 mg 3‐NOP‐equivalents/kg | Plasma radioactivity associated with the plasma protein fraction ([10]; 0.5 h post‐dose): 4.4% | Radioactivity in the aqueous phase of plasma ([10]; 0.5 h post‐dose): 95.6% | Plasma radioactivity associated with the plasma protein fraction ([10]; 24 h post‐dose): 89.4% | Radioactivity in the aqueous phase of plasma ([10]; 24 h post‐dose): 10.6% | Nitrate esters in the aqueous phase of plasma, not detectable (LOD) ([10]; LOD ≤ 0.07): < 0.07 mg/kg | Nitrate esters in the aqueous milk fraction, not detectable (LOD) ([10]; LOD ≤ 0.21): < 0.21 mg/kg | Radioactive residues in plasma ([10]; at sacrifice): 1.6 mg 3‐NOP‐equivalents/kg | Radioactivity excreted via faeces, mean ([11]; 1.8 g/animal per day, 7 days): 2.7 % of radioactivity totally app | Radioactivity excreted via milk, mean ([11]; 1.8 g/animal per day, 7 days): 16.82 % of radioactivity totally app | Radioactivity excreted via urine, mean ([11]; 1.8 g/animal per day, 7 days): 4 % of radioactivity totally app | Radioactivity remaining in the total tissues ([11]; 1.8 g/animal per day, 7 days): 6.2 % of radioactivity totally app | Total radioactivity excreted ([11]; 1.8 g/animal per day, 7 days): 23.5% | Total recovery at sacrifice ([11]; 1.8 g/animal per day, 7 days): approximately 30% | 3‐NOP and NOPA in total excreta, worst‐case scenario ([11]; dairy cows): ≤ 0.2% | Residue in milk, not found above the LOQ ([11]; in vivo): < 8 μg 3‐NOP‐equivalents/kg | Residue in tissues, not found above the LOQ ([11]; in vivo): < 21 μg 3‐NOP‐equivalents/kg | Amount in urine ([11]; urine of one animal (day 2–day 6)): 0.1 % of the dose | Radioactivity exhaled ([12]; 0 to 8 h post‐dose): 64.3% | Dose recovered in faeces ([12]; 0 to 24 h): 1.2 % of the dose | Dose recovered in urine ([12]; 0 to 24 h): 9.8 % of the dose | Radioactivity exhaled ([12]; 8 to 24 h post‐dose): 13.0% | Dose in the gastrointestinal tract content ([12]; 24 h): 0.5 % of the dose | Dose remaining in the tissues and carcass ([12]; 24 h): 7.7 % of the dose | Overall recovery of radioactivity ([12]; 24 h): 99.3% | Dose recovered from the volatile traps (almost all as 14CO2) ([12]; 24 h after single oral 500 mg/kg bw): 77.4 % of the dose | Mean concentration of radioactive compounds in blood ([12]; 24 h post‐dose): 48.7 μg 3‐NOP‐eq/g | Radioactivity concentration in adrenal glands ([12]; 24 h post‐dose): 159.3 μg 3‐NOP‐eq/g | Radioactivity concentration in brain ([12]; 24 h post‐dose): 24.8 μg 3‐NOP‐eq/g | Radioactivity concentration in fat ([12]; 24 h post‐dose): 58.9 μg 3‐NOP‐eq/g | Radioactivity concentration in kidney ([12]; 24 h post‐dose): 118.4 μg 3‐NOP‐eq/g | Radioactivity concentration in liver ([12]; 24 h post‐dose): 184.5 μg 3‐NOP‐eq/g | Radioactivity concentration in muscle ([12]; 24 h post‐dose): 42.4 μg 3‐NOP‐eq/g | Skin corrosion potential [13]: not corrosive to skin | Reduction in mean overall food consumption ([14]; 700 mg/kg bw per day, vs control): 6% | NOAEL ([14]; blood biochemical changes at 300 mg/kg bw per day): 100 mg 3‐NOP/kg bw per day | Decrease of absolute thymus weight ([14]; males, 700 mg/kg bw per day): 22% | Decrease of relative thymus weight ([14]; males, 700 mg/kg bw per day): 23% | Incidence of mild inflammation of the eye striated muscle [14, 16]: 4/10 | Incidence of minimal to mild adrenal cortical vacuolation [14, 16]: 4/10
